High-throughput results from PubChem BioAssay.
Sampled rows, rich in hits. Any-hit rate of the full collection: about 12%.
ABCB1 block: ABCB1 efflux pump inhibitors, primary screen, cell-based, multiplex, flow cytometry, ABCG2 counter-screen | CCRF-Adr cells, JC-1 efflux | hit rate 0.067% among 190,000 | inhibition, % at 6.6 µM | ATP-dependent translocase ABCB1 (Homo sapiens), P08183; in the data active means inhibition above about 40%;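 further: 0% = vehicle and 100% = reference inhibitor; higher value means more JC-1 retained so stronger ABCB1 efflux block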
ABCG2 inh: ABCG2 efflux pump inhibitors, primary screen, multiplex with ABCB1, IgMXP3 cells, flow cytometry. inhibition, % at 6.6 µM. Broad substrate specificity ATP-binding cassette transporter ABCG2 (Homo sapiens), Q9UNQ0. AID 1325, 2008. JC-1 efflux. hit rate 0.1% among 190,000;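 active means inhibition above 80%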;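 further: 0% = DMSO and 100% = nicardipine control wells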
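Test system: ABCG2 IgMXP3 and barcoded ABCB1 CCRF-Adr cell mix; Schedule: cells with compound and JC-1, 10 min at 25 °C, rotating, no wash; Technique: flow cytometry of retained JC-1 fluorescence; Measure: % inhibition of efflux relative to nicardipine and DMSO; Controls: nicardipine high and DMSO low controls.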
RAM network inh: inhibitors of the yeast RAM network, primary screen, dse1pr::URA3 reporter, 5-FOA selection; inhibition, % at 50 µM; hit rate 1.8% among 190,000; AID 868, 2007; S. cerevisiae dse1pr::URA3 reporter, 5-FOA growth OD615, 2 d; analog-sensitive cbk1-as2 kinase mutant strain;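 active means inhibition above a set limit, 3 SD over mean compound inhibition, cut at about 8.4% in these data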;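 further: 0% = DMSO-only wells with no growth and 100% = 10 µM 1-NA-PP1 full growth; inhibition rescues growth on 5-FOA so higher OD means more RAM inhibition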
WT yeast gro inh: growth inhibition of WT strain, primary screen, mitochondrial fusion inhibitor project, WT and mutant strains, chemical genetic; inhibition, % at 10 µM; mitochondrial fusion phenotypic screen; hit rate 2.1% among 190,000; AID 1362, 2008; in the data active means inhibition above about 58%; tested in S. cerevisiae
Lmaj promast: Leishmania major promastigote growth inhibition, primary screen; hit rate 9% among 200,000; inhibition, % at 10 µM; Leishmania major promastigotes, resazurin fluorescence viability; in the data active means inhibition above about 50%;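 further: promastigotes grown with compound for 44 hours at 28 °C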
* = called active by the depositor; . = no result shown.

SMILES	ABCB1 block	ABCG2 inh	RAM network inh	WT yeast gro inh	Lmaj promast
Cc1cc(C)c(S(=O)(=O)c2ccc(Cl)cc2C)c(Cl)n1	0	1	2	-4	100*
COc1ccc(C2CC(c3cccc(C)c3)n3nc(N)nc3N2)cc1 (configuration not stated)	0	1	0	8	86*
CCOC(=O)C(C)c1nc2ccccc2[nH]c1=O (configuration not stated)	0	0	-2	73*	-2
CCCCn1c(=N)n(CC(O)COc2cccc(C)c2)c2ccccc21 (configuration not stated)	1	1	1	-10	100*
Cc1ccc(Nc2nnc(SCC(=O)Nc3ncc(S(=O)(=O)c4ccc([N+](=O)[O-])cc4)s3)s2)cc1	-2	-14	3	-10	55*
O=C(O)c1ccc(COc2ccccc2Cl)cc1	0	0	2	51	-3
CC(CCc1ccccc1)NC(=O)/C=C/c1ccc(Cl)cc1 (configuration not stated)	1	15	5	36	52*
Oc1ccc(/C=N\Nc2cc(N3CCOCC3)nc(N3CCOCC3)n2)c(O)c1	0	0	2	-13	-4
CC1CN(Cc2ccc(Cl)cc2Cl)CC(C)O1 (configuration not stated)	0	1	-1	-4	-6
COc1cc(NC(=O)COC(C)=O)c(C)cc1[N+](=O)[O-]	1	18	0	0	-4
CC(C)NC(=O)c1ccc(-n2c(=S)[nH]c3ccccc3c2=O)cc1	0	0	5	-2	-4
C=C(C)CNC(=S)N1CCNC(=O)C1CC(=O)OC (configuration not stated)	1	0	0	-5	78*
CCCCCOc1ccc(C(=O)C(c2ccccc2)N2CCOCC2)cc1 (configuration not stated)	0	2	0	54	33
Cc1ccc(-c2nc3ncccc3o2)cc1NC(=O)CC(C)C	0	6	-2	-25	92*
Cc1cc(C)cc(NC(=O)N2CCN(C/C=C/c3ccccc3)CC2)c1	2	7	0	19	4
CNc1nc(-c2ccccn2)nnc1-c1ccccc1	0	1	1	8	99*
Cc1nc(Nc2ccncc2)c2oc3ccccc3c2n1	0	1	0	.	23
CC1CC(C)CN(C(=O)c2ccc3c(c2NCCO)C(=O)c2ccccc2C3=O)C1 (configuration not stated)	7	22	2	28	99*
O=C(NC(=S)Nc1ccc(N2CCCCC2)cc1)c1ccc2c(c1)OCCO2	1	54	4	2	64*
COc1ccccc1OCCN(C#N)c1nc(N(C)C)nc(N(C)C)n1	2	30	0	14	8
Cc1c(/C=N/NC(=O)COc2ccccc2[N+](=O)[O-])c2ccccc2n1C	0	-1	6	0	56*
O=C(COC(=O)C1CCN(S(=O)(=O)c2ccc3c(c2)OCCO3)CC1)Nc1cccc2ccccc12	0	17	6	-11	-1
COc1cc(/C=N\NC(=O)c2ccc(Cn3nc([N+](=O)[O-])c(Cl)c3C)o2)ccc1O	1	1	2	37	18
CCOCCCNC(=O)Cc1ccc(OC)c(OC)c1	0	0	1	1	-4
